This is a sample that favours compounds with a hit; in the whole collection about 2.9% have one here.
TAG inh: triacylglycerol accumulation inhibition | 230,000 compounds, 0.66% hits | inhibition, % at 12.5 µM | H9c2 cells, Nile Red lipid (TAG) fluorescence; cells loaded with 200 µM oleic acid;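 active = pattern-corrected inhibition of lipid staining of at least 50% with the nuclear-stain viability signal not falling by more than 50%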
beta cell repl: induces beta-cell replication in MIN6 cells; MIN6 cells proliferation, ATPlite luminescence, 48 h; cells starved in 0.2% serum; 100% = growth in 10% serum; proliferation, % at 10 µM; 330,000 compounds, 0.29% hits; AID 2380;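 active = compounds whose signal lies at least 3.5 SD above the mean of all wells on their plate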
PG9 Ab binder: binds the HIV-1 gp120 antibody PG9 | TR-FRET gp120-PG9 antibody binding | inhibition, % at 6.7 µM | 360,000 compounds, 0.43% hits | AID 624416; in the data active = inhibition above about 8.5%
T cruzi repl: T. cruzi replication inhibition. T. cruzi beta-gal in NIH3T3, luminescence, 90 h. inhibition, % (concentration not given with the values). 300,000 compounds, 1.4% hits;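 active = mean inhibition across valid replicates above about 55%, limit read from the data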;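 note: signal also drops with host cell toxicity which is not excluded here; higher percent means less beta-gal luminescence so fewer parasites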
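Material: NIH/3T3 host cells with β-galactosidase reporter T. cruzi; Input: 5,000 host fibroblasts per well; Medium: DMEM, 2% fetal bovine serum; Compound: 50 nL DMSO compound solution per well; Schedule: 3 h host attachment, then at least 90 h co-culture; Detection: luminescent β-galactosidase signal after 60 min lysis.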
NR1D1 modulator: Rev-erb alpha (human) modulation. P20393. Rev-erbα–FITC-DNA binding, fluorescence polarization, 90 min. activity, % at 10 µM. 370,000 compounds, 0.79% hits;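 active = activity above about 14%, limit read from the data; passing the limit was not always enough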
Target sequence (P20393 whole entry, looked up): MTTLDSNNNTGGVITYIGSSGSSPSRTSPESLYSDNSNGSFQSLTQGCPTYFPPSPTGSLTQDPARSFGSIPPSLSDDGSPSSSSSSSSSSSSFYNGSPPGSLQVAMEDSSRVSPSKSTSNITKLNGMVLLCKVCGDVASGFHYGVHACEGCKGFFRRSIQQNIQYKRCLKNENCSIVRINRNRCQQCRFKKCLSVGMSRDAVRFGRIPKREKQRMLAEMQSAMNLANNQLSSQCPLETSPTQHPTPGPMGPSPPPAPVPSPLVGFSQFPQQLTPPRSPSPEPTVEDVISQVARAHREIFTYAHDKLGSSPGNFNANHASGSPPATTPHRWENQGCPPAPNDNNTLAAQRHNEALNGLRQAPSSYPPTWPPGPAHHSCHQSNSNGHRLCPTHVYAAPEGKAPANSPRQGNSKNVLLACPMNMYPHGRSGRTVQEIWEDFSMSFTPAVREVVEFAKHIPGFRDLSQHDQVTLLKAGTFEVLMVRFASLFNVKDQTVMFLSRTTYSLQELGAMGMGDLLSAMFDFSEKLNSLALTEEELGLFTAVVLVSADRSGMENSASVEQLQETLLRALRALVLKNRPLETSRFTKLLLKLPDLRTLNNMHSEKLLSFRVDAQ
hiPSC survival: hiPSC single-cell survival enhancement; ATPlite luminescence; 100% = ROCK inhibitor wells, 0% = DMSO; survival enhancement, % at 20 µM; 360,000 compounds, 0.044% hits; in the data active = survival enhancement above about 18%;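 note: cells exposed to compounds for 16 hours before the ATP read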
H9c2 TAG conf: triacylglycerol accumulation inhibition, confirmation; shares compounds with TAG inh; H9c2 lipid accumulation, Nile Red fluorescence; cells loaded with 200 µM oleic acid; inhibition, % at 12.5 µM; 990 compounds, 71% hits;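 active = mean inhibition across replicates of 40% or more; inactive = mean inhibition below 40%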
Numbers stand for hits; i = inactive; ? = inconclusive; nt = no result shown.

SMILES	TAG inh	beta cell repl	PG9 Ab binder	T cruzi repl	NR1D1 modulator	hiPSC survival	H9c2 TAG conf
O=C(Nc1ccc2ccccc2c1)[C@@H]1C[C@H]1[C@@H](NP(=O)(c1ccccc1)c1ccccc1)c1ccccc1	52.1	i	i	nt	i	i	i
COc1ccc(NC(=O)C2Cc3c(-c4cccc(C(C)=O)c4)ccnc3O2)cc1 (stereo unspecified)	54	nt	i	nt	i	i	i
Cc1cccc(/C=C(\c2nc3ccccc3[nH]2)S(=O)(=O)c2ccccc2)c1	i	nt	i	i	i	i	nt
COc1ccc(C(=O)Nc2ccc(Oc3nc(C)nc4sc(-c5ccccc5)cc34)cc2)cc1OC	nt	i	i	i	i	i	nt
CCN(CC)CCn1c2c(c(SCC(=O)Nc3ccc(C)c(F)c3)nc1=O)CCC2	i	i	i	i	i	i	nt
COc1ccc(OC)c(Nc2nc(-c3sc(NC(=O)CC(C)C)nc3C)cs2)c1	58	i	i	i	i	i	65
CCOc1cccc2cc(C(=O)NCc3ccccc3Cl)c(=O)oc12	i	i	i	i	i	i	nt
COC(=O)N/N=C/c1ccc(-c2ccccc2Cl)o1	i	i	i	i	i	i	nt
CCN(CC)S(=O)(=O)c1ccc(C(=O)Nc2ccc(C(F)(F)F)n(C)c2=O)cc1	nt	i	i	i	i	i	nt
Oc1ccc2ccccc2c1C=NNc1ccccn1	i	nt	i	nt	i	i	nt
CN1/C(=C\C(=S)NC(=O)c2cccc(Br)c2)C(C)(C)c2ccccc21	i	i	i	i	i	i	nt
Cc1ccc(-n2c(N)c(C(=O)Nc3c(C)n(C)n(-c4ccccc4)c3=O)c3nc4ccccc4nc32)cc1C	nt	i	nt	i	nt	nt	nt
NC(=O)c1c(NC(=O)c2ccccc2F)sc2c1CCCC2	i	i	i	i	i	i	nt
O=C(/C=C/Sc1ccc(C(F)(F)F)cn1)c1ccccc1	50.1	i	i	i	i	i	45.1
CCO[C@@H]1OC(C(=O)NCc2nc3ccccc3[nH]2)=C[C@H](c2cn(C(C)=O)c3ccccc23)[C@H]1CCCO	53	i	i	i	i	i	i
COc1c(C)cccc1C(=O)Nc1ccc(CN2CCCCC2)cc1	nt	i	i	i	i	i	nt
COc1ccc(OC)c(C2CC(c3ccccc3)=NN2C(=S)Nc2ccccc2)c1 (stereo unspecified)	52	i	i	i	i	i	50
O=C(CCl)Nc1cc2[nH]c(=O)[nH]c2cc1Br	51	i	i	i	i	i	69
CC(C)c1cccc(C(C)C)c1OC(=O)[C@H]1OC(c2ccc(Br)cc2)=C[C@@H]1c1ccc(Br)cc1	59	i	i	nt	i	i	i
O=C(/C=C/c1ccccc1)c1ccc2c(c1)OCCCCO2	i	i	i	i	i	i	nt
CCC(CC)NCc1ccc2c(c1)c1ccccc1n2CC	52.0	i	i	i	i	i	i
CC(C)(C)OC(=O)N(CCc1ccccc1)Cc1ccc(OCc2cccc(NC(=O)/C=C/c3ccccc3)c2)cc1	50.9	nt	i	nt	i	i	65.3
CCOc1ccccc1NC(=O)CCC(=O)Nc1ccccc1OCC	59	i	i	i	i	i	49
O=[N+]([O-])c1ccc(Nc2nc(NC3CCCCC3)nc(N3CCCC3)n2)cc1	61	i	i	65	i	i	82
COCCCn1c(SCC(=O)Nc2nc3ccccc3s2)nnc1-c1ccoc1C	51	i	i	i	nt	i	i
SMILES	TAG inh	beta cell repl	PG9 Ab binder	T cruzi repl	NR1D1 modulator	hiPSC survival	H9c2 TAG conf
Cc1cc(C)c(NC(=O)CSc2nc3ccc(NC(=O)CSc4nnnn4Cc4ccccc4)cc3s2)c(C)c1	55.9	i	i	i	i	i	41.6
Cc1ccc(NC(=O)c2cc([N+](=O)[O-])ccc2NCc2cccnc2)cc1Cl	68	i	i	57	i	i	40
CCOC(=O)c1c(-c2ccccc2)csc1NC(=O)C1CCCO1 (stereo unspecified)	nt	i	i	?	i	i	nt
OCCN1CCN(CC(O)COc2ccc(C34CC5CC(CC(C5)C3)C4)cc2)CC1 (stereo unspecified)	63	i	i	i	i	i	i
CCC(=O)Nc1c(-c2ccc(OC)cc2)c(=O)c2ccccc2n1C	61	i	i	i	i	i	i
Cc1nc(N/C(N)=N/S(=O)(=O)c2ccccc2)nc2ccccc12	i	i	i	nt	i	i	nt
COc1ccc(C[C@H]2CN3C(=NC[C@@H]3Cc3ccc(O)cc3)N2C[C@H](C)NC(=O)CCC2CCCCC2)cc1	51.0	i	i	i	i	i	i
CN(C)CC(O)c1ccc(C=Cc2ccc(Cl)cc2)cc1 (stereo unspecified)	73.3	nt	i	nt	i	i	44.2
Cc1cc(C)c2[nH]c(=O)c(C(c3nnnn3C(C)(C)C)N(Cc3ccco3)CC3CCCO3)cc2c1 (stereo unspecified)	nt	i	i	i	i	i	nt
CCC(C)N(C)C1CCN(C(=S)Nc2cccc(OC)c2)CC1 (stereo unspecified)	i	i	i	i	i	i	nt
Cc1csc(NC(=O)CSc2ncn(-c3ccccc3)n2)n1	i	i	i	i	i	i	nt
O=C(Cn1ncc2c(=O)oc3ccccc3c21)NC1CC1	i	i	i	i	i	i	nt
CCn1c(COc2ccc(C(C)C)cc2)nnc1SCC(=O)Nc1nccs1	57	i	i	i	i	i	i
CC12CCC3C(CCC4CC(O)CCC43C)C1CC(O)C2 (stereo unspecified)	i	nt	i	nt	i	i	nt
COc1ccc(OC)c(Nc2nc(C)nc3c2oc2ccccc23)c1	nt	i	i	i	i	i	nt
O=C(CCC1CCCCC1)NCCN1C2=NC[C@@H](Cc3ccccc3)N2C[C@H]1Cc1ccc(O)cc1	62.9	i	i	i	i	i	62.1
CC(C)(C)OC(=O)N(CCc1ccccc1)Cc1ccccc1OCc1cccc(NC(=O)/C=C/c2ccccc2)c1	53.1	nt	i	nt	i	i	43.2
COC(=O)c1ccc(C(=O)OC)c(NC(=O)CN2CCN(c3ccccc3)CC2)c1	nt	i	i	i	i	i	nt
COC(=O)C1=C(C)N(CCCC(=O)O)C(=O)NC1c1ccc(-c2ccccc2)cc1 (stereo unspecified)	i	i	i	i	i	i	nt
Cc1cc(N2CCN(Cc3cn(C)nc3-c3cccc(Cl)c3)CC2)cc(C)n1	71	i	i	i	i	i	77

High-throughput results from PubChem BioAssay.
